Data on ten molecules can be found in ChEMBL document CHEMBL2417356, “Identification of 2,3-disubstituted pyridines as potent, orally active PDE4 inhibitors” (Bioorg Med Chem, 2013).

The species named for assay [1] is Cavia porcellus. The assay can be described thus: Inhibition of Hartley guinea pig eosinophil PDE4 assessed as cAMP hydrolysis at 100 nM by two-step radioisotope method relative to control.
The subject of assay [2] is Mus musculus. The assay can be described thus: Antiinflammatory activity in mouse assessed as inhibition ovalbumin-induced eosinophil infiltration into lung at 10 mg/kg, po administered 30 mins prior to ovalbumin challenge followed by once per day compound administration measured after 2 days relative to vehicle-treated control. The format is functional. In a few lines:
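Male mice, 5 weeks old, OVA-sensitized. Dosed orally 30 min before intranasal OVA challenge and once daily for the next 2 days. Challenge given 7 days after the last sensitizing OVA injection, under anaesthesia. Bronchoalveolar lavage under pentobarbital 3 days post-challenge. BALF diluted 10-fold in Turk's solution and living infiltrated cells counted. % inhibition calculated against vehicle group.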

A short description of assay [3]: (§1) Inhibition of Hartley guinea pig eosinophil PDE4 assessed as cAMP hydrolysis by two-step radioisotope method. Also noted: species or system Cavia porcellus. In a few lines: (§2)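 PDE4 purified from eosinophils of male Hartley guinea pigs (~500 g) given 5 mg polymyxin B. Activity measured by a modified two-step radioisotope method with [3H]cAMP substrate, quantifying hydrolyzed cAMP. IC50 taken as the concentration giving 50% inhibition of hydrolysis, from concentration–response curves. Three experiments per agent.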

The species entered for assay [4] is Cavia porcellus. The assay is described as §1. In a few lines:
as §2

For assay [5], the system named is Cavia porcellus. The assay can be described thus: Bronchodilatory activity in ovalbumin-treated guinea pig at 10 mg/kg, po administered 1 hr prior to ovalbumin challenge relative to vehicle-treated control. The format is functional. In a few lines:
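Male guinea pigs OVA-sensitized at 3 weeks old, studied 6 weeks later. Anesthetized, tracheally cannulated and ventilated with room air at 60 strokes/min. Air-overflow measured by the Konzett-Rössler method. Bronchospasm induced by i.v. OVA via hind-paw vein. Peak response taken within 10 min of challenge as % of theoretical maximum. Oral dosing 1 h before challenge; % inhibition against vehicle.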

Calls of active or inactive are those of the source. The rule behind the calls is not given here.

In the case of `Brc1cccc(Sc2ncccc2OCCCc2ccccn2)c1`, the inhibition in assay [1] was 10%.

With `Brc1cccc(Sc2ncccc2OCCc2ccncc2)c1`, in assay [1], the inhibition came out at 56%.

Regarding `Brc1cccc(Sc2ncccc2OCCCCc2cccnc2)c1`, in assay [1], the inhibition amounted to 5%.

Turning to `COc1ccc(C2CNC(=O)C2)cc1OC1CCCC1` (centres undefined) [ROLIPRAM], the inhibition in vivo at 10 mg/kg in assay [2] was 39%. In addition, the IC50 in assay [3] was 54 nM.

For `O=C(c1cccc(Br)c1)c1ccccn1`, the inhibition result in assay [4] was “inactive”.

For the molecule `Brc1cccc(Sc2ncccc2OCCCCc2ccncc2)c1`, the inhibition in assay [1] amounted to 3%.

As for `Brc1cccc(Sc2ncccc2OCCCc2cccnc2)c1`, the inhibition in assay [1] came to 69%.

Regarding `N#CCCCOc1cccnc1Sc1cccc(Br)c1`, in assay [3], the IC50 is 104 nM.

As to `Brc1cccc(Sc2ncccc2OCCc2cccnc2)c1`, the inhibition in assay [1] was 60%.

In the case of `Brc1cccc(Sc2ncccc2OCCCc2ccncc2)c1`, the inhibition in assay [1] was 80%. Also, the Activity in assay [5] was 77%. Moreover, the inhibition in vivo at 10 mg/kg in assay [2] came out at 50%. Moreover, the IC50 in assay [3] was found to be 34 nM.
